Test results from ChEMBL document CHEMBL3297674, “Structure-activity relationships of 2'-modified-4'-selenoarabinofuranosyl-pyrimidines as anticancer agents” (Eur J Med Chem, 2014).

Test system: K562
Experiment: Cytotoxicity against human K562 cells by SRB assay
Format: functional, cell-based
Settings: not given
Outline: (§1)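 Cytotoxicity measured in human cancer cell lines (colon HCT116, lung A549, stomach SNU638, breast T47D, prostate PC-3, leukemia K562) by sulforhodamine B protein staining.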

`O=c1[nH]c(=O)n(C2[Se][C@H](CO)[C@@H](O)[C@@H]2O)cc1Br` (some centres not stated) and `O=c1[nH]c(=O)n(C2[Se][C@H](CO)[C@@H](O)[C@@H]2O)cc1I` (some centres not stated) cannot be ordered by IC50: over 100 µM for the first, over 100 µM for the second.

Compared with `Nc1ccn(C2[Se][C@H](CO)[C@@H](O)[C@@H]2F)c(=O)n1` (some centres not stated), `Nc1ccn(C2[Se][C@H](CO)[C@@H](O)[C@@H]2O)c(=O)n1` (some centres not stated) is 140-fold higher in IC50: 0.63 µM for the first, 86.6 µM for the second. The first is the more potent here.

`Cc1cn(C2[Se][C@H](CO)[C@@H](O)[C@@H]2N=[N+]=[N-])c(=O)[nH]c1=O` (single isomer, unassigned; (+)) and `[N-]=[N+]=N[C@@H]1C(n2cc(F)c(=O)[nH]c2=O)[Se][C@H](CO)[C@H]1O` (single isomer, unassigned; (+)) cannot be ordered by IC50: over 100 µM for the first, over 100 µM for the second.

`O=c1[nH]c(=O)n(C2[Se][C@H](CO)[C@@H](O)[C@@H]2F)cc1Cl` (single isomer, unassigned; (+)) and `O=c1ccn(C2[Se][C@H](CO)[C@@H](O)[C@@H]2F)c(=O)[nH]1` (single isomer, unassigned; (-)) cannot be ordered by IC50: over 100 µM for the first, over 100 µM for the second.

Compared with `[N-]=[N+]=N[C@@H]1C(n2ccc(N)nc2=O)[Se][C@H](CO)[C@H]1O` (single isomer, unassigned; (+)), `[N-]=[N+]=N[C@@H]1C(n2cc(Br)c(=O)[nH]c2=O)[Se][C@H](CO)[C@H]1O` (single isomer, unassigned; (-)) is higher in IC50: 62.3 µM for the first, over 100 µM for the second.

Test system: not listed separately
Experiment: Cytotoxicity against human SNU638 cells by SRB assay
Format: functional, cell-based
Settings: SNU-638
Outline: as §1

`O=c1[nH]c(=O)n(C2[Se][C@H](CO)[C@@H](O)[C@@H]2O)cc1Br` (some centres not stated) and `O=c1[nH]c(=O)n(C2[Se][C@H](CO)[C@@H](O)[C@@H]2O)cc1I` (some centres not stated) cannot be ordered by IC50: over 100 µM for the first, over 100 µM for the second.

Going from `Nc1ccn(C2[Se][C@H](CO)[C@@H](O)[C@@H]2F)c(=O)n1` (some centres not stated) to `Nc1ccn(C2[Se][C@H](CO)[C@@H](O)[C@@H]2O)c(=O)n1` (some centres not stated), the IC50 rises from 0.14 µM to 4.72 µM (34-fold).

`Cc1cn(C2[Se][C@H](CO)[C@@H](O)[C@@H]2N=[N+]=[N-])c(=O)[nH]c1=O` (single isomer, unassigned; (+)) and `[N-]=[N+]=N[C@@H]1C(n2cc(F)c(=O)[nH]c2=O)[Se][C@H](CO)[C@H]1O` (single isomer, unassigned; (+)) cannot be ordered by IC50: over 100 µM for the first, over 100 µM for the second.

Going from `O=c1[nH]c(=O)n(C2[Se][C@H](CO)[C@@H](O)[C@@H]2F)cc1Cl` (single isomer, unassigned; (+)) to `O=c1ccn(C2[Se][C@H](CO)[C@@H](O)[C@@H]2F)c(=O)[nH]1` (single isomer, unassigned; (-)), the IC50 rises from 76.3 µM to over 100 µM. The first is the more potent here.

Compared with `[N-]=[N+]=N[C@@H]1C(n2ccc(N)nc2=O)[Se][C@H](CO)[C@H]1O` (single isomer, unassigned; (+)), `[N-]=[N+]=N[C@@H]1C(n2cc(Br)c(=O)[nH]c2=O)[Se][C@H](CO)[C@H]1O` (single isomer, unassigned; (-)) is higher in IC50: 85.2 µM for the first, over 100 µM for the second. The first is the more potent here.

With `Nc1ccn([C@@H]2O[C@H](CO)[C@@H](O)[C@@H]2O)c(=O)n1` [CYTARABINE] the IC50 was 0.15 µM.

Test system: PC-3
Experiment: Cytotoxicity against human PC3 cells by SRB assay
Format: functional, cell-based
Settings: not given
Outline: as §1

`O=c1[nH]c(=O)n(C2[Se][C@H](CO)[C@@H](O)[C@@H]2O)cc1Br` (some centres not stated) and `O=c1[nH]c(=O)n(C2[Se][C@H](CO)[C@@H](O)[C@@H]2O)cc1I` (some centres not stated) cannot be ordered by IC50: over 100 µM for the first, over 100 µM for the second.

First: Nc1ccn(C2[Se][C@H](CO)[C@@H](O)[C@@H]2F)c(=O)n1 (some centres not stated)
Second: Nc1ccn(C2[Se][C@H](CO)[C@@H](O)[C@@H]2O)c(=O)n1 (some centres not stated)
The IC50 of the first is 7.8-fold lower: 0.58 µM for the first, 4.54 µM for the second. The first is the more potent here.

`Cc1cn(C2[Se][C@H](CO)[C@@H](O)[C@@H]2N=[N+]=[N-])c(=O)[nH]c1=O` (single isomer, unassigned; (+)) and `[N-]=[N+]=N[C@@H]1C(n2cc(F)c(=O)[nH]c2=O)[Se][C@H](CO)[C@H]1O` (single isomer, unassigned; (+)) cannot be ordered by IC50: over 100 µM for the first, over 100 µM for the second.

`O=c1[nH]c(=O)n(C2[Se][C@H](CO)[C@@H](O)[C@@H]2F)cc1Cl` (single isomer, unassigned; (+)) and `O=c1ccn(C2[Se][C@H](CO)[C@@H](O)[C@@H]2F)c(=O)[nH]1` (single isomer, unassigned; (-)) cannot be ordered by IC50: over 100 µM for the first, over 100 µM for the second.

First: [N-]=[N+]=N[C@@H]1C(n2ccc(N)nc2=O)[Se][C@H](CO)[C@H]1O (single isomer, unassigned; (+))
Second: [N-]=[N+]=N[C@@H]1C(n2cc(Br)c(=O)[nH]c2=O)[Se][C@H](CO)[C@H]1O (single isomer, unassigned; (-))
The IC50 of the first is lower: 75.1 µM for the first, over 100 µM for the second.

Test system: T47D
Experiment: Cytotoxicity against human T47D cells by SRB assay
Format: functional, cell-based
Settings: not given
Outline: as §1

`O=c1[nH]c(=O)n(C2[Se][C@H](CO)[C@@H](O)[C@@H]2O)cc1Br` (some centres not stated) and `O=c1[nH]c(=O)n(C2[Se][C@H](CO)[C@@H](O)[C@@H]2O)cc1I` (some centres not stated) cannot be ordered by IC50: over 100 µM for the first, over 100 µM for the second.

Going from `Nc1ccn(C2[Se][C@H](CO)[C@@H](O)[C@@H]2F)c(=O)n1` (some centres not stated) to `Nc1ccn(C2[Se][C@H](CO)[C@@H](O)[C@@H]2O)c(=O)n1` (some centres not stated), the IC50 rises from 0.79 µM to 8.91 µM (11-fold).

`Cc1cn(C2[Se][C@H](CO)[C@@H](O)[C@@H]2N=[N+]=[N-])c(=O)[nH]c1=O` (single isomer, unassigned; (+)) and `[N-]=[N+]=N[C@@H]1C(n2cc(F)c(=O)[nH]c2=O)[Se][C@H](CO)[C@H]1O` (single isomer, unassigned; (+)) cannot be ordered by IC50: over 100 µM for the first, over 100 µM for the second.

Going from `O=c1[nH]c(=O)n(C2[Se][C@H](CO)[C@@H](O)[C@@H]2F)cc1Cl` (single isomer, unassigned; (+)) to `O=c1ccn(C2[Se][C@H](CO)[C@@H](O)[C@@H]2F)c(=O)[nH]1` (single isomer, unassigned; (-)), the IC50 rises from 77.1 µM to over 100 µM. The first is the more potent here.

First: [N-]=[N+]=N[C@@H]1C(n2ccc(N)nc2=O)[Se][C@H](CO)[C@H]1O (single isomer, unassigned; (+))
Second: [N-]=[N+]=N[C@@H]1C(n2cc(Br)c(=O)[nH]c2=O)[Se][C@H](CO)[C@H]1O (single isomer, unassigned; (-))
The IC50 of the first is lower: 78.4 µM for the first, over 100 µM for the second. The first is the more potent here.

Test system: HCT-116
Experiment: Cytotoxicity against human HCT116 cells by SRB assay
Format: functional, cell-based
Settings: not given
Outline: as §1

`O=c1[nH]c(=O)n(C2[Se][C@H](CO)[C@@H](O)[C@@H]2O)cc1Br` (some centres not stated) and `O=c1[nH]c(=O)n(C2[Se][C@H](CO)[C@@H](O)[C@@H]2O)cc1I` (some centres not stated) cannot be ordered by IC50: over 100 µM for the first, over 100 µM for the second.

Compared with `Nc1ccn(C2[Se][C@H](CO)[C@@H](O)[C@@H]2F)c(=O)n1` (some centres not stated), `Nc1ccn(C2[Se][C@H](CO)[C@@H](O)[C@@H]2O)c(=O)n1` (some centres not stated) is 6.5-fold higher in IC50: 1.1 µM for the first, 7.13 µM for the second.

`Cc1cn(C2[Se][C@H](CO)[C@@H](O)[C@@H]2N=[N+]=[N-])c(=O)[nH]c1=O` (single isomer, unassigned; (+)) and `[N-]=[N+]=N[C@@H]1C(n2cc(F)c(=O)[nH]c2=O)[Se][C@H](CO)[C@H]1O` (single isomer, unassigned; (+)) cannot be ordered by IC50: over 100 µM for the first, over 100 µM for the second.

First: O=c1[nH]c(=O)n(C2[Se][C@H](CO)[C@@H](O)[C@@H]2F)cc1Cl (single isomer, unassigned; (+))
Second: O=c1ccn(C2[Se][C@H](CO)[C@@H](O)[C@@H]2F)c(=O)[nH]1 (single isomer, unassigned; (-))
The IC50 of the first is lower: 80.2 µM for the first, over 100 µM for the second. The first is the more potent here.

Compared with `[N-]=[N+]=N[C@@H]1C(n2ccc(N)nc2=O)[Se][C@H](CO)[C@H]1O` (single isomer, unassigned; (+)), `[N-]=[N+]=N[C@@H]1C(n2cc(Br)c(=O)[nH]c2=O)[Se][C@H](CO)[C@H]1O` (single isomer, unassigned; (-)) is higher in IC50: 78.3 µM for the first, over 100 µM for the second.

Test system: A549
Experiment: Cytotoxicity against human A549 cells by SRB assay
Format: functional, cell-based
Settings: not given
Outline: as §1

`O=c1[nH]c(=O)n(C2[Se][C@H](CO)[C@@H](O)[C@@H]2O)cc1Br` (some centres not stated) and `O=c1[nH]c(=O)n(C2[Se][C@H](CO)[C@@H](O)[C@@H]2O)cc1I` (some centres not stated) cannot be ordered by IC50: over 100 µM for the first, over 100 µM for the second.

Compared with `Nc1ccn(C2[Se][C@H](CO)[C@@H](O)[C@@H]2F)c(=O)n1` (some centres not stated), `Nc1ccn(C2[Se][C@H](CO)[C@@H](O)[C@@H]2O)c(=O)n1` (some centres not stated) is 19-fold higher in IC50: 0.47 µM for the first, 8.83 µM for the second. The first is the more potent here.

`Cc1cn(C2[Se][C@H](CO)[C@@H](O)[C@@H]2N=[N+]=[N-])c(=O)[nH]c1=O` (single isomer, unassigned; (+)) and `[N-]=[N+]=N[C@@H]1C(n2cc(F)c(=O)[nH]c2=O)[Se][C@H](CO)[C@H]1O` (single isomer, unassigned; (+)) cannot be ordered by IC50: over 100 µM for the first, over 100 µM for the second.

Going from `O=c1[nH]c(=O)n(C2[Se][C@H](CO)[C@@H](O)[C@@H]2F)cc1Cl` (single isomer, unassigned; (+)) to `O=c1ccn(C2[Se][C@H](CO)[C@@H](O)[C@@H]2F)c(=O)[nH]1` (single isomer, unassigned; (-)), the IC50 rises from 82.1 µM to over 100 µM.

First: [N-]=[N+]=N[C@@H]1C(n2ccc(N)nc2=O)[Se][C@H](CO)[C@H]1O (single isomer, unassigned; (+))
Second: [N-]=[N+]=N[C@@H]1C(n2cc(Br)c(=O)[nH]c2=O)[Se][C@H](CO)[C@H]1O (single isomer, unassigned; (-))
The IC50 of the first is lower: 80.1 µM for the first, over 100 µM for the second. The first is the more potent here.

Test system: PC-3
Experiment: Drug metabolism in human PC3 cells assessed as formation of mono, di, or triphosphate at 50 uM after 24 hrs by HPLC-MS analysis
Format: ADME, cell-based
Settings: pc-3, 24 h
Outline: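 PC-3 cells seeded at 5×10^5 per 100 mm dish, grown 24 h, then exposed to 50 µM compound for 24 h. Cells washed with DPBS and extracted in methanol/chloroform with three liquid N₂ freeze–sonication cycles. Water/chloroform phase split at 22,000 g, 4 °C. Dried upper layer analysed by HILIC (ZIC-pHILIC, 10 mM ammonium carbonate/acetonitrile gradient, 35 °C) with ESI ion-trap MS.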

With `Nc1ccn(C2[Se][C@H](CO)[C@@H](O)[C@@H]2F)c(=O)n1` (some centres not stated) the Drug metabolism was “metabolite_notdetected”.
